Laboratory results as given in ChEMBL document CHEMBL4130527, “New Scaffold for Angiogenesis Inhibitors Discovered by Targeted Chemical Transformations of Wondonin Natural Products” (ACS Med Chem Lett, 2017).
pIC50: −log10 of the molar value. Activity calls are given as the source filed them. The rule behind the calls is not given here.

How the values were obtained:
HUVEC [1] = test: Antiangiogenic activity in HUVEC assessed as inhibition of VEGF-induced capillary tube formation after 8 hrs by matrigel based inverted microscopic analysis; format: functional, cell-based; details: Homo sapiens
Outline: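 HUVECs treated with compound with or without VEGF (50 ng/mL) for 8 h. Intact tubes counted under a microscope, and IC50 calculated against control. Value is the mean IC50 from triplicate experiments.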

HUVEC [2] = test: Growth inhibition of HUVEC after 24 hrs in presence of VEGF by MTT assay; format: cell-based; details: Homo sapiens
Outline: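 HUVECs exposed to compound in the presence of VEGF (50 ng/mL) for 24 h, with growth read by MTT assay. Value is the mean IC50 from triplicate experiments.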

[3] = biological target: Vascular endothelial growth factor receptor 2 (Homo sapiens) (UniProt P35968); test: Inhibition of VEGFR2 in HUVEC assessed as decrease in VEGF-induced AKT phosphorylation at Thr308 residues pretreated for 30 mins followed by VEGF stimulation for 20 mins by Western blot analysis; format: cell-based
Chain of Vascular endothelial growth factor receptor 2 (Homo sapiens) (P35968 whole entry, the tested form may be a part, canonical isoform): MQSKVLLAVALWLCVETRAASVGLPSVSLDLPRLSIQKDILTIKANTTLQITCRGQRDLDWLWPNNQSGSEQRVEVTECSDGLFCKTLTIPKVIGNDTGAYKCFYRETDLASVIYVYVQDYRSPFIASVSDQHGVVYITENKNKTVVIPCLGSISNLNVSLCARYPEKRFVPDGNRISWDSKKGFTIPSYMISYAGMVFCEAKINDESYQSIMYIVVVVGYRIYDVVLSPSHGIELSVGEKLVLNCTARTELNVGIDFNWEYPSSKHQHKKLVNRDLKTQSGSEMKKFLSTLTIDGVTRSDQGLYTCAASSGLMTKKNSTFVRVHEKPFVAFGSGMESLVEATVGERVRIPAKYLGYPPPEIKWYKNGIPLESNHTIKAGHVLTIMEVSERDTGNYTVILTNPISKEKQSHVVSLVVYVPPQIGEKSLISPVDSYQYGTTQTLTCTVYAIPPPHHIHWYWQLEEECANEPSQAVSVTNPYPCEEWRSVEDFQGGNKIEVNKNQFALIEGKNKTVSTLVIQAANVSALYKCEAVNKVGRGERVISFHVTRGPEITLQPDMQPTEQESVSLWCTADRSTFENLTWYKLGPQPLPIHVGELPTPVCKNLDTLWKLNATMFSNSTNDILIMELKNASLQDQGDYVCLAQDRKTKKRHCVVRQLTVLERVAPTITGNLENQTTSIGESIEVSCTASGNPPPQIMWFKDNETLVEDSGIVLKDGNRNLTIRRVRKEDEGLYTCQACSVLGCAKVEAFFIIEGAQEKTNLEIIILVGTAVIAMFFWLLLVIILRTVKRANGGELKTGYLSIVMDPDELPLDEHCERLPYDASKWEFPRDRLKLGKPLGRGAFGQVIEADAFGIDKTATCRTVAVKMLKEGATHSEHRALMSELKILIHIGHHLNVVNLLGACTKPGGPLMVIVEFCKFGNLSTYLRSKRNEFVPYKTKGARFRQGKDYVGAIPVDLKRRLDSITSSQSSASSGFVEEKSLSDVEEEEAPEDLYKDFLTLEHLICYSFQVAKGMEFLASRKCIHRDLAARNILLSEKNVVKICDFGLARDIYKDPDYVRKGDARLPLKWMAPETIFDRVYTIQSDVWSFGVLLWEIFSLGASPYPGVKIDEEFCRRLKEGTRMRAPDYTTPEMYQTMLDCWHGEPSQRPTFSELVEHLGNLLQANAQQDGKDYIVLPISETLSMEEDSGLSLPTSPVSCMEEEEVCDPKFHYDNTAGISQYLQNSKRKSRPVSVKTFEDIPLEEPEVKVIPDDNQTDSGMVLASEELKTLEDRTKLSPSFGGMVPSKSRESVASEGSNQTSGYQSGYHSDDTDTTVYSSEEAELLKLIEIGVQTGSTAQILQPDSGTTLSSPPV
Outline: (§1)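 HUVECs pretreated with various compound concentrations for 30 min, then stimulated with VEGF (50 ng/mL) for 20 min. Phosphoproteins detected by immunoblot, with β-actin as loading control.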

[4] = biological target: Vascular endothelial growth factor receptor 2 (Homo sapiens) (UniProt P35968); test: Inhibition of VEGFR2 in HUVEC assessed as decrease in VEGF-induced SRC phosphorylation pretreated for 30 mins followed by VEGF stimulation for 20 mins by Western blot analysis; format: cell-based; outline: as §1
[5] = Stability in human plasma assessed as parent compound remaining at 10 uM after 30 mins by LC-MS/MS analysis; format: ADME, cell-free; details: read-out: Stability
Outline: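 Parent compound remaining after 30 min incubation in human plasma.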

[6] = biological target: Vascular endothelial growth factor receptor 2 (Homo sapiens) (UniProt P35968); test: Inhibition of VEGF-induced VEGFR2 phosphorylation at Tyr1175 residues in HUVEC pretreated for 30 mins followed by VEGF stimulation for 20 mins by Western blot analysis; format: cell-based; outline: as §1
HUVEC [7] = test: Antimigratory activity in HUVEC after 24 hrs by inverted phase contrast light microscopic analysis; format: functional, cell-based; details: Homo sapiens
Outline: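 Migrated HUVECs counted and compared with VEGF-treated control groups. Statistics by ANOVA with Tukey's test, n = 3.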

[8] = biological target: Vascular endothelial growth factor receptor 2 (Homo sapiens) (UniProt P35968); test: Inhibition of VEGFR2 in HUVEC assessed as decrease in VEGF-induced FAK phosphorylation at Tyr397 residues pretreated for 30 mins followed by VEGF stimulation for 20 mins by Western blot analysis; format: cell-based; outline: as §1
[9] = biological target: Vascular endothelial growth factor receptor 2 (Homo sapiens) (UniProt P35968); test: Inhibition of VEGFR2 in HUVEC assessed as decrease in VEGF-induced PI3K phosphorylation at Tyr458 residues pretreated for 30 mins followed by VEGF stimulation for 20 mins by Western blot analysis; format: cell-based; outline: as §1
[10] = biological target: T1, Protein kinase C iota type (Homo sapiens) (UniProt P41743); test: Inhibition of human wild type partial length PRKCI (H215 to V587 residues) expressed in mammalian expression system at 10 uM by Kinomescan method relative to control
T1 sequence (whole entry): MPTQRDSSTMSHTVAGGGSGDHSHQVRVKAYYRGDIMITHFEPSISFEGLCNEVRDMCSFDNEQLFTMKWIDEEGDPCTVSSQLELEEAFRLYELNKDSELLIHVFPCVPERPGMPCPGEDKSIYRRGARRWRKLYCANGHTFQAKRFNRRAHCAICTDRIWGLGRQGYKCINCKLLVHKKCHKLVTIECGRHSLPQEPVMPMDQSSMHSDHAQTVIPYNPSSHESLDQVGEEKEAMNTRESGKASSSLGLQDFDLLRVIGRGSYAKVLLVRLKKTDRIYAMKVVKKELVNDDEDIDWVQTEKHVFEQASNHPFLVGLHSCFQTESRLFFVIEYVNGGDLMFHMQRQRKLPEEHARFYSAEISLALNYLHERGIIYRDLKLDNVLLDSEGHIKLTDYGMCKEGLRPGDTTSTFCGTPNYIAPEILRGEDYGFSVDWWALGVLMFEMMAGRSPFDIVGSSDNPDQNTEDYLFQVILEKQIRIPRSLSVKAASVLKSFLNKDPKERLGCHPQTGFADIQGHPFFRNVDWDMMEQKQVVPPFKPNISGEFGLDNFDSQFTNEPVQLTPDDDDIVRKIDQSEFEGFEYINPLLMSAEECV
Outline: (§2)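 Compound tested at 10 μM in a KINOMEscan binding panel of 30 kinases. Activity taken from binding between each kinase and its corresponding ligand.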

[11] = Metabolic stability in human liver microsomes assessed as parent compound remaining at 1 uM preincubated for 5 mins followed by NADPH addition measured after 30 mins by LC-MS/MS analysis; format: ADME, microsome; details: read-out: Stability
Outline: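 Parent compound remaining after 30 min incubation with human liver microsomes.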

HUVEC [12] = test: Inhibition of integrin in HUVEC assessed as decrease in VEGF-induced SRC/FAK phosphorylation pretreated for 30 mins followed by VEGF stimulation for 20 mins by Western blot analysis; format: cell-based; details: Homo sapiens; outline: as §1
[13] = Apparent permeability from apical to basolateral side in MDCK cells at 10 uM by LC-MS/MS analysis; format: ADME, cell-based, Canis lupus familiaris; details: dog
Outline: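 Apparent permeability coefficient (Papp, A-B) measured across MDCK cell monolayers.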

[14] = biological target: Dual specificity mitogen-activated protein kinase kinase 1 (Homo sapiens) (UniProt Q02750); test: Inhibition of human wild type partial length MEK1 (M1 to V393 residues) expressed in mammalian expression system at 10 uM by Kinomescan method relative to control; outline: as §2
Chain of Dual specificity mitogen-activated protein kinase kinase 1 (Homo sapiens) (Q02750 whole entry, the tested form may be a part): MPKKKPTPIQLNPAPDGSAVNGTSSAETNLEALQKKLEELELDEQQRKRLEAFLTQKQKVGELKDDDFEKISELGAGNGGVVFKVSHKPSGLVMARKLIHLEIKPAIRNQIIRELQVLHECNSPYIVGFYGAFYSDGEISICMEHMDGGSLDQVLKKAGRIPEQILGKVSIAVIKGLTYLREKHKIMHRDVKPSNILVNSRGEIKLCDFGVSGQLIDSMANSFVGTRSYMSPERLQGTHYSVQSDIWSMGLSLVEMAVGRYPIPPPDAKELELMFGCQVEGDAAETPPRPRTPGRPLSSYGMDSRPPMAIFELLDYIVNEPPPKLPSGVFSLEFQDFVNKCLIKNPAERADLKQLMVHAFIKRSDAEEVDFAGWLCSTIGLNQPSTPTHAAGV

Danio rerio [15] = species: Danio rerio; test: Antiangiogenic activity in transgenic zebrafish flk:EGFP embryo model of DR-mimic hyaloid vessels in larval eye lenses assessed as inhibition of high glucose induced increase in hyaloid vessel diameter pretreated with glucose 3 days post fertilization for 3 days followed by compound addition measured 6 days post fertilization by fluorescence microscopy; format: functional, organism-based
Outline: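 Transgenic flk:EGFP zebrafish embryos at 3 dpf exposed to 130 mM glucose for 3 days to induce DR-mimic hyaloid vessels, with compound at varying concentrations. Hyaloid vessel diameter measured near the optic disc in isolated eye lenses; primary branch number compared with high-glucose controls. ANOVA with Tukey's test, n = 3.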

Danio rerio [16] = species: Danio rerio; test: Toxicity in transgenic zebrafish flk:EGFP embryo model of DR-mimic hyaloid vessels in larval eye lenses measured 6 days post fertilization; format: organism-based; details: in vivo, 144 h
[17] = biological target: Vascular endothelial growth factor receptor 2 (Homo sapiens) (UniProt P35968); test: Inhibition of VEGFR2 in HUVEC assessed as decrease in VEGF-induced AKT phosphorylation at […] residues pretreated for 30 mins followed by VEGF stimulation for 20 mins by Western blot analysis; format: cell-based; outline: as §1
[18] = biological target: Casein kinase I isoform alpha (Homo sapiens) (UniProt P48729); test: Inhibition of human wild type partial length CSNK1A1 (M1 to L301 residues) expressed in mammalian expression system at 10 uM by Kinomescan method relative to control; outline: as §2
Chain of Casein kinase I isoform alpha (Homo sapiens) (P48729 2-337 limits assumed): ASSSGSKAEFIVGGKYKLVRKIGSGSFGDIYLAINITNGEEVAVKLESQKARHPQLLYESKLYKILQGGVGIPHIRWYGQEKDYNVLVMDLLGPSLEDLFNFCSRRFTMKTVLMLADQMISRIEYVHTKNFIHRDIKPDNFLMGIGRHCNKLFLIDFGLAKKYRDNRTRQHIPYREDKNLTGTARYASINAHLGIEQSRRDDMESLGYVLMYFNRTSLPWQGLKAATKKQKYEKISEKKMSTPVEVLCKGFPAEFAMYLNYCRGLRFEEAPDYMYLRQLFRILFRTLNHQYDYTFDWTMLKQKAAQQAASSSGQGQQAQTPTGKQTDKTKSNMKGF

[19] = biological target: Vascular endothelial growth factor receptor 2 (Homo sapiens) (UniProt P35968); test: Inhibition of VEGFR2 in HUVEC assessed as decrease in VEGF-induced eNOS phosphorylation at Ser1177 residues pretreated for 30 mins followed by VEGF stimulation for 20 mins by Western blot analysis; format: cell-based; outline: as §1

| SMILES | pIC50 (HUVEC [1]) | pIC50 (HUVEC [2]) | other results |
| --- | --- | --- | --- |
| CCc1ccc2nc(C(c3ccc(O)c(O)c3)n3cc(CCN(C)C)nn3)oc2c1 (configuration not stated) | < 4.70 | < 4.00 | – |
| CCc1ccc2nc(C(c3ccc(OC)c(OC)c3)n3cc(CCN(C)C)nn3)sc2c1 (configuration not stated) | 5.08 | 4.03 | – |
| CCc1ccc2nc(C(c3ccc(OC)c(OC)c3)n3cc(CCN4CCOCC4)nn3)sc2c1 (configuration not stated) | 5.41 | < 4.00 | – |
| CCN(CC)CCNC(=O)c1c(C)[nH]c(/C=C2\C(=O)Nc3ccc(F)cc32)c1C [SUNITINIB] | 6.26 | 5.00 | – |
| CCCNCCc1cn(C(c2ccc(OC)c(OC)c2)c2nc3ccc(CC)cc3s2)nn1 (configuration not stated) | 5.86 | 4.41 | – |
| CCc1ccc2nc(C(c3ccc(O)c(O)c3)n3cc(CCN(C)C)nn3)sc2c1 (configuration not stated) | 5.52 | 4.43 | – |
| CCc1ccc2nc(C(c3ccc(OC)c(OC)c3)n3cc(CCNC4CCCC4)nn3)sc2c1 (configuration not stated) | 5.99 | 4.71 | – |
| CCc1ccc2c(c1)OC(C(c1ccc(O)c(O)c1)n1cc(CCN(C)C)nn1)O2 (configuration not stated) | 4.55 | 4.02 | – |
| CCc1ccc2cc(C(c3ccc(O)c(O)c3)n3cc(CCN(C)C)nn3)oc2c1 (configuration not stated) | 5.21 | 4.66 | – |
| CCc1ccc2nc(C(c3ccc(OC)c(OC)c3)n3cc(CCN4CCCC4)nn3)sc2c1 (configuration not stated) | 5.55 | 4.15 | – |
| CCc1ccc2nc(C(c3ccc(OC)c(OC)c3)n3cc(CCN4CCCCC4)nn3)sc2c1 (configuration not stated) | 6.20 | 4.32 | inhibition [3]: Active; inhibition (HUVEC [1]): Dose-dependent effect; inhibition [4]: Active; remaining at 0.5 h, 10 µM [5]: 95%; inhibition [6]: Active; Activity (HUVEC [7]): Dose-dependent effect; inhibition [8]: Active; inhibition [9]: Active; inhibition [10]: > 40%; remaining at 0.5 h, 1 µM [11]: 31%; inhibition (HUVEC [12]): Active; Papp A→B at 10 µM [13]: 11 ×10⁻⁶ cm/s; inhibition [14]: > 40%; inhibition (Danio rerio [15]): Dose-dependent effect; Activity (Danio rerio [16]): Non-Toxic; inhibition [17]: Active; inhibition [18]: > 40%; inhibition [19]: Active |
| CN(C)CCc1cn(C(c2ccc(O)c(O)c2)C2Oc3ccc(/C=C/OS(=O)(=O)O)cc3O2)cn1 (configuration not stated) | 4.37 | < 4.00 | – |
